According to ChEMBL document CHEMBL4004794, “Identification of Neuroprotective Spoxazomicin and Oxachelin Glycosides via Chemoenzymatic Glycosyl-Scanning” (J Nat Prod, 2017):
The source made the active and inactive calls. The calls are words filed in the database; no cut-off is given here.

Assays:
[1] = test system: Micrococcus luteus; assay: Antibacterial activity against Micrococcus luteus NRRL B-287 at <= 60 to 120 uM; type: functional
Procedure, shortened: (§1)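 Run in triplicate by the group's previously reported protocols. Compounds were tested up to 60–120 μM against bacteria and yeast, and up to 20 μM against non-small-cell lung A549 cells. Bacterial strains were S. aureus ATCC 6538, M. luteus NRRL B-287, E. coli NRRL B-3708 and S. enterica ATCC 10708. The yeast was S. cerevisiae ATCC 204508.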

[2] = test system: A549; assay: Cytotoxicity against human A549 cells at <= 20 uM; type: functional, cell-based; procedure, shortened: as §1
[3] = test system: Hippocampal neurone; assay: Neuroprotective activity against EtOH-induced cytotoxicity in Sprague-Dawley rat primary hippocampal neurons assessed as decrease in propidium iodide uptake at 0.01 to 0.1 uM after 48 hrs by fluorescence microscopic method; type: functional, cell-based
Procedure, shortened: (§2)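 Rat hippocampus-derived primary cell cultures were exposed for 48 h to 100 mM EtOH, with or without compound (0.01–1.0 μM, dose–response). A DMSO control was included. Damage was read as propidium iodide uptake into compromised cells.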

[4] = test system: Escherichia coli; assay: Antibacterial activity against Escherichia coli NRRL B-3708 at <= 60 to 120 uM; type: functional; procedure, shortened: as §1
[5] = test system: Salmonella enterica subsp. enterica serovar Choleraesuis str. ATCC 10708; assay: Antibacterial activity against Salmonella enterica ATCC 10708 at <= 60 to 120 uM; type: functional
Procedure, shortened: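 Run in triplicate against S. enterica ATCC 10708, a strain obtained from ATCC. Compounds were tested at concentrations up to ≤60−120 μM.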

[6] = test system: Saccharomyces cerevisiae; assay: Antifungal activity against Saccharomyces cerevisiae ATCC 204508 at <= 60 to 120 uM; type: functional; procedure, shortened: as §1
[7] = test system: Hippocampal neurone; assay: Neuroprotective activity against EtOH-induced cytotoxicity in Sprague-Dawley rat primary hippocampal neurons assessed as decrease in propidium iodide uptake at 0.1 to 1 uM after 48 hrs by fluorescence microscopic method; type: functional, cell-based; procedure, shortened: as §2
[8] = test system: Staphylococcus aureus; assay: Antibacterial activity against Staphylococcus aureus ATCC 6538 at <= 60 to 120 uM; type: functional; procedure, shortened: as §1
[9] = test system: Hippocampal neurone; assay: Neuroprotective activity against EtOH-induced cytotoxicity in Sprague-Dawley rat primary hippocampal neurons assessed as decrease in propidium iodide uptake at 0.01 to 1 uM after 48 hrs by fluorescence microscopic method; type: functional, cell-based; procedure, shortened: as §2
[10] = test system: Hippocampal neurone; assay: Neuroprotective activity against EtOH-induced cytotoxicity in Sprague-Dawley rat primary hippocampal neurons assessed as decrease in propidium iodide uptake at 1 uM after 48 hrs by fluorescence microscopic method; type: functional, cell-based; procedure, shortened: as §2

SMILES	Activity [1]	Activity [2]	Activity [3]	Activity [4]	Activity [5]	Activity [6]	Activity [7]	Activity [8]	Activity [9]	Activity [10]
NC(=O)[C@@H]1COC(c2ccccc2O[C@@H]2O[C@H](CO)[C@@H](O)[C@H](O)[C@H]2O)=N1	inactive	inactive	inactive	inactive	inactive	inactive	Active	inactive		
O=CN(O)CCC[C@@H](NC(=O)[C@H](CO)NC(=O)[C@@H]1COC(c2ccccc2O)=N1)C(=O)NCCC(=O)N[C@@H]1CCCN(O)C1=O	inactive	inactive		inactive	inactive	inactive		inactive		
C[C@H](CO)NC(=O)c1ccccc1O[C@@H]1O[C@H](CO)[C@@H](O)[C@H](O)[C@H]1O	inactive	inactive		inactive	inactive	inactive		inactive		
N[C@H]1[C@H](Oc2ccccc2C2=N[C@H](CO)CO2)O[C@H](CO)[C@@H](O)[C@@H]1O	inactive	inactive		inactive	inactive	inactive		inactive	inactive	
NC(=O)[C@@H]1COC(c2ccccc2O)=N1	inactive	inactive		inactive	inactive	inactive		inactive		
OC[C@@H]1COC(c2ccccc2O)=N1	inactive	inactive		inactive	inactive	inactive		inactive		
C[C@@H](CO)NC(=O)c1ccccc1O	inactive	inactive		inactive	inactive	inactive		inactive		
O=C(NC(CO)CO)c1ccccc1O	inactive	inactive		inactive	inactive	inactive		inactive		
C[C@H](CO)NC(=O)c1ccccc1O[C@@H]1O[C@H](CO)[C@@H](O)[C@H](O)[C@H]1N	inactive	inactive		inactive	inactive	inactive		inactive		
O=CN(O)CCC[C@@H](NC(=O)[C@H](CO)NC(=O)[C@@H]1COC(c2ccccc2O[C@@H]2O[C@H](CO)[C@@H](O)[C@H](O)[C@H]2O)=N1)C(=O)NCCC(=O)N[C@@H]1CCCN(O)C1=O	inactive	inactive		inactive	inactive	inactive		inactive		
OC[C@@H]1COC(c2ccccc2O[C@@H]2O[C@H](CO)[C@@H](O)[C@H](O)[C@H]2O)=N1	inactive	inactive	Active	inactive	inactive	inactive		inactive		inactive
OC[C@H]1O[C@@H](OC[C@@H]2COC(c3ccccc3O)=N2)[C@H](O)[C@@H](O)[C@@H]1O	inactive	inactive		inactive	inactive	inactive		inactive		
C[C@H](CO)NC(=O)c1ccccc1O	inactive	inactive		inactive	inactive	inactive		inactive		
C[C@@H](CO)NC(=O)c1ccccc1O[C@@H]1O[C@H](CO)[C@@H](O)[C@H](O)[C@H]1N	inactive	inactive		inactive	inactive	inactive		inactive		
O=C(NC(CO)CO)c1ccccc1O[C@@H]1O[C@H](CO)[C@@H](O)[C@H](O)[C@H]1O	inactive	inactive		inactive	inactive	inactive		inactive		
N[C@H]1[C@H](Oc2ccccc2C(=O)NC(CO)CO)O[C@H](CO)[C@@H](O)[C@@H]1O	inactive	inactive		inactive	inactive	inactive		inactive		
C[C@@H](CO)NC(=O)c1ccccc1O[C@@H]1O[C@H](CO)[C@@H](O)[C@H](O)[C@H]1O	inactive	inactive		inactive	inactive	inactive		inactive		
N[C@H]1[C@H](Oc2ccccc2C2=N[C@H](C(=O)N[C@@H](CO)C(=O)N[C@H](CCCN(O)C=O)C(=O)NCCC(=O)N[C@@H]3CCCN(O)C3=O)CO2)O[C@H](CO)[C@@H](O)[C@@H]1O	inactive	inactive		inactive	inactive	inactive		inactive		
